Results published in ChEMBL document CHEMBL4765233, “From Lead to Drug Candidate: Optimization of 3-(Phenylethynyl)-1H-pyrazolo[3,4-d]pyrimidin-4-amine Derivatives as Agents for the Treatment of Triple Negative Breast Cancer” (J Med Chem, 2016).
Activity calls are given as the source filed them. The calls are words filed in the database; no cut-off is given here.

How the values were obtained:
[1] = Acute toxicity in Sprague-Dawley rat assessed as histopathological changes in heart at 100 mg/kg, po administered as single dose measured after 24 hrs by H and E staining based light microscope analysis; format: organism-based; settings: in vivo
Summary of the method: (§1)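 Sprague-Dawley rats received a single oral dose of 100 mg/kg in sterile water with 25% (v/v) PEG400 plus 5% DMSO. Organs were examined by histology and immunohistochemistry for pathological changes. Behaviour and side effects were checked daily.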

[2] = Acute toxicity in Sprague-Dawley rat assessed as histopathological changes in liver at 100 mg/kg, po administered as single dose measured after 24 hrs by H and E staining based light microscope analysis; format: organism-based; settings: in vivo; summary of the method: as §1
[3] = Acute toxicity in Sprague-Dawley rat assessed as histopathological changes in spleen at 100 mg/kg, po administered as single dose measured after 24 hrs by H and E staining based light microscope analysis; format: organism-based; settings: in vivo; summary of the method: as §1
[4] = Acute toxicity in Sprague-Dawley rat assessed as histopathological changes in lungs at 100 mg/kg, po administered as single dose measured after 24 hrs by H and E staining based light microscope analysis; format: organism-based; settings: in vivo; summary of the method: as §1
[5] = Acute toxicity in Sprague-Dawley rat assessed as histopathological changes in kidney at 100 mg/kg, po administered as single dose measured after 24 hrs by H and E staining based light microscope analysis; format: organism-based; settings: in vivo; summary of the method: as §1
MDA-MB-231 [6] = experiment: Antitumor activity against human MDA-MB-231 cells xenografted in SCID mouse assessed as tumor growth inhibition at 10 mg/kg, iv administered weekly for 21 days and measured every 3 days; format: functional, organism-based; settings: time 21.0 day
Summary of the method: (§2)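 SCID mice (5−6 weeks) injected subcutaneously with 100 μL of cells at 5 × 10^7/mL. At 150−200 mm3 mice randomized, 6 per group. Oral compounds given in water with 25% PEG400 plus 5% DMSO; paclitaxel given 10 mg/kg/week iv. Tumor volume a×b²/2 and body weight measured every 3 days. Inhibition rate (c−d)/c×100% against vehicle control.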

[7] = Toxicity against SCID mouse xenografted with human MDA-MB-231 cells assessed as change in body weight at 10 mg/kg, iv administered weekly for 21 days and measured every 3 days; format: organism-based; settings: in vivo, 504 h, time 21 day
Summary of the method: (§3)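 Exponential-phase cells washed and injected subcutaneously (5 × 10^6 cells in 100 μL) into 5–6-week SCID mice. At 150–200 mm3, mice randomised to groups of 6. Oral dosing daily in water with 25% PEG400 and 5% DMSO; paclitaxel 10 mg/kg weekly by tail vein. Body weight measured every 3 days and side effects checked daily.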

[8] = Toxicity against SCID mouse xenografted with human MDA-MB-435 cells assessed as change in body weight at 10 mg/kg, iv administered weekly for 21 days and measured every 3 days; format: organism-based; settings: in vivo, 504 h, time 21 day; summary of the method: as §3
[9] = tested on: MDA-MB-435 (Homo sapiens); experiment: Antitumor activity against human MDA-MB-435 cells xenografted in SCID mouse assessed as tumor growth inhibition at 10 mg/kg, iv administered weekly for 21 days and measured every 3 days; settings: time 21.0 day
MDA-MB-231 [10] = experiment: Antiproliferative activity against human MDA-MB-231 cells assessed as reduction in cell viability incubated for 72 hrs by MTT assay; format: functional, cell-based; settings: MDA-MB-231, 72 h
Summary of the method: (§4)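 MTT viability assay. ATCC cell lines were grown in designated medium with 10% FBS at 37 °C, 5% CO2. Cells seeded at 1500−30000 per well and incubated 24 h, then exposed to compound (0−10 μg/mL) for 72 h. MTT added for 2−4 h. Formazan dissolved in DMSO (adherent) or acidified SDS overnight (suspension), absorbance read at 570 nm. Triplicates; IC50 calculated.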

MDA-MB-435 [11] = experiment: Antiproliferative activity against human MDA-MB-435 cells assessed as reduction in cell viability incubated for 72 hrs by MTT assay; format: functional, cell-based; settings: MDA-MB-435, 72 h; summary of the method: as §4
HepG2 = experiment: Antiproliferative activity against human HepG2 cells assessed as reduction in cell viability incubated for 72 hrs by MTT assay; format: ADME, cell-based; settings: HepG2, 72 h
MDA-MB-231 [12] = experiment: Antitumor activity against human MDA-MB-231 cells xenografted in SCID mouse assessed as tumor growth inhibition at 40 mg/kg, po qd for 21 days and measured every 3 days; format: functional; settings: dose 40.0 mg/kg/day, time 21.0 day; summary of the method: as §2
[13] = Toxicity in SCID mouse xenografted with MDA-MB-231 cells assessed as change in body weight at 40 mg/kg, po qd for 21 days and measured every 3 days; format: organism-based; settings: in vivo, 504 h, dose 40 mg/kg/day, time 21 day; summary of the method: as §3
MDA-MB-231 [14] = experiment: Inhibition of colony formation in human MDA-MB-231 cells at 0.1 uM treated for 12 days by crystal violet staining based visual analysis; format: functional, cell-based; settings: time 12.0 day
Summary of the method: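 MDA-MB-231 cells seeded at 5000 per well in six-well plates and treated the next day, with drug-containing medium replaced every 4 days. After 12 days, colonies fixed with methanol and stained with crystal violet, then photographed.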

MDA-MB-231 [15] = experiment: Induction of apoptosis in human MDA-MB-231 cells assessed as necrotic cells at 0.1 uM incubated for 24 hrs by annexin V-FITC and propidium iodide staining based flow cytometry analysis (reference value: 0.2 %); format: functional
MDA-MB-231 [16] = experiment: Induction of apoptosis in human MDA-MB-231 cells assessed as late apoptotic cells at 0.1 uM incubated for 24 hrs by annexin V-FITC and propidium iodide staining based flow cytometry analysis (reference value: 0.85 %); format: functional
MDA-MB-231 [17] = experiment: Induction of apoptosis in human MDA-MB-231 cells assessed as live cells at 0.1 uM incubated for 24 hrs by annexin V-FITC and propidium iodide staining based flow cytometry analysis (reference value: 96.95 %); format: functional
MDA-MB-231 [18] = experiment: Induction of apoptosis in human MDA-MB-231 cells assessed as early apoptotic cells at 0.1 uM incubated for 24 hrs by annexin V-FITC and propidium iodide staining based flow cytometry analysis (reference value: 2 %); format: functional
MDA-MB-231 [19] = experiment: Antimigratory activity against human MDA-MB-231 cells assessed as inhibition of cell migration at 0.3 uM incubated for 20 hrs by wound healing assay; format: functional, cell-based
Summary of the method: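 MDA-MB-231 monolayer grown to confluence, scratched with a sterile pipet tip, rinsed with physiological saline, then given DMEM containing vehicle or compound. Wound imaged after 20 h to assess migration.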

MDA-MB-231 [20] = experiment: Increase in cleaved caspase-3 level in human MDA-MB-231 cells at 0.03 to 0.3 uM incubated for 20 hrs by Western blot analysis; format: functional, cell-based; settings: dose 0.03-0.3 µM
Summary of the method: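 MDA-MB-231 cells given a concentration series for 20 h at 37 °C. Cells lysed in RIPA with protease cocktail, cleared at 12000 rpm, 4 °C. Protein quantified by Bradford, equal amounts run on SDS-PAGE, transferred to PVDF and immunoblotted.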

MDA-MB-231 [21] = experiment: Inhibition of MEK phosphorylation in human MDA-MB-231 cells at 0.03 to 0.3 uM incubated for 20 hrs by Western blot analysis; format: cell-based; settings: dose 0.03-0.3 µM
Summary of the method: (§5)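 MDA-MB-231 cells treated with a series of concentrations for 20 h at 37 °C. Cells washed with ice-cold saline and lysed in RIPA buffer with protease cocktail. Lysates cleared at 12000 rpm for 10 min at 4 °C and protein quantified by Bradford. Equal protein separated by SDS-PAGE, transferred to PVDF and probed with antibodies.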

MDA-MB-435 [22] = experiment: Antitumor activity against human MDA-MB-435 cells xenografted in SCID mouse assessed as tumor growth inhibition at 40 mg/kg, po QD for 21 days and measured every 3 days; format: functional; settings: dose 40.0 mg/kg/day, time 21.0 day; summary of the method: as §2
MDA-MB-231 [23] = experiment: Inhibition of ERK phosphorylation in human MDA-MB-231 cells at 0.03 to 0.3 uM incubated for 20 hrs by Western blot analysis; format: cell-based; settings: dose 0.03-0.3 µM; summary of the method: as §5
MDA-MB-231 [24] = experiment: Inhibition of Fra1 phosphorylation in human MDA-MB-231 cells at 0.03 to 0.3 uM incubated for 20 hrs by Western blot analysis; format: functional, cell-based; settings: dose 0.03-0.3 µM; summary of the method: as §5
MDA-MB-231 [25] = experiment: Inhibition of Fra1 expression in human MDA-MB-231 cells at 0.03 to 0.3 uM incubated for 20 hrs by Western blot analysis; format: functional, cell-based; settings: dose 0.03-0.3 µM; summary of the method: as §5
MDA-MB-231 [26] = experiment: Antitumor activity against human MDA-MB-231 cells xenografted in SCID mouse assessed as tumor growth inhibition at 40 mg/kg, po qd for 15 days and measured every 3 days; format: functional; settings: MDA-MB-231, po, 360 h, time 15 day; summary of the method: as §2
[27] = Toxicity in SCID mouse xenografted with MDA-MB-231 cells assessed as change in body weight at 40 mg/kg, po qd for 15 days and measured every 3 days; format: organism-based; settings: in vivo, 360 h, dose 40 mg/kg/day, time 15 day
[28] = Toxicity in SCID mouse xenografted with MDA-MB-231 cells assessed as animal death at 40 mg/kg, po qd for 15 days; format: organism-based; settings: in vivo, dose 40 mg/kg/day, time 15 day, read-out: Activity
[29] = target: Voltage-gated inwardly rectifying potassium channel KCNH2 (Homo sapiens, UniProt Q12809); experiment: Inhibition of human ERG expressed in CHO cells at -80 mV holding potential by automated Qpatch electrophysiological assay
Voltage-gated inwardly rectifying potassium channel KCNH2, sequence (Q12809 whole entry): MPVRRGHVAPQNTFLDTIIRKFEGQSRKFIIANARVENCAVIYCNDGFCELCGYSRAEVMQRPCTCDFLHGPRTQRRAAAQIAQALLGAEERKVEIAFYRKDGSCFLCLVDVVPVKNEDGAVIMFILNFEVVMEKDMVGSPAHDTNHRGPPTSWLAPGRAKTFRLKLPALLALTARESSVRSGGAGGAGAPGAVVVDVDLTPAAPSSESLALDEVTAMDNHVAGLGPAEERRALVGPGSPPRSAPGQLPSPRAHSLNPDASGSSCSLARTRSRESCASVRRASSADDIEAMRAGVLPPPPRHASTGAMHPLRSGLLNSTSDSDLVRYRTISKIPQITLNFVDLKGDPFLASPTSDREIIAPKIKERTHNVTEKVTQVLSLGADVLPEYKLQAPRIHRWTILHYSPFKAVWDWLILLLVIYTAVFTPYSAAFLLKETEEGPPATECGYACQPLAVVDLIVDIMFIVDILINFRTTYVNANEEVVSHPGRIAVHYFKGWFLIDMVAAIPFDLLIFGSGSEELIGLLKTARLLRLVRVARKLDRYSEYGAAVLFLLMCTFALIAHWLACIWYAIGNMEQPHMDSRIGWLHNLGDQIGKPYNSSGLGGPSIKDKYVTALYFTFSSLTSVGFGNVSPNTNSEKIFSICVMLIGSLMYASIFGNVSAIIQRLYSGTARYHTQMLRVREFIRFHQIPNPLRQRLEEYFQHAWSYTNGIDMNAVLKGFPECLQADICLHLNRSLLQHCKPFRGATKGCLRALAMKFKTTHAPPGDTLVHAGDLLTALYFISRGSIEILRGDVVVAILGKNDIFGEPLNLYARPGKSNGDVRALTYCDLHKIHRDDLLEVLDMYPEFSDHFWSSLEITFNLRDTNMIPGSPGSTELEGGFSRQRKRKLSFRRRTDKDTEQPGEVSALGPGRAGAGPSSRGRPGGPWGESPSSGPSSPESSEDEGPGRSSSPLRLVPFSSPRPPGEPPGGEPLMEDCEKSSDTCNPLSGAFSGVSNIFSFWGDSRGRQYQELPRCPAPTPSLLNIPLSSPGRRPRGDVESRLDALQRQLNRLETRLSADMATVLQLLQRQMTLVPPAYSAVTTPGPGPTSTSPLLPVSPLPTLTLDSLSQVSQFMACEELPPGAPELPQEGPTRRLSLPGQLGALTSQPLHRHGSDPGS

What does the source list for `CCn1nc(C#Cc2cc(C(=O)Nc3ccc(CN4CCN(C)CC4)c(C(F)(F)F)c3)ccc2C)c2c(N)ncnc21`?
Activity [1]: Toxic; Activity [2]: Toxic; Activity [3]: Toxic; Activity [4]: Toxic; Activity [5]: Toxic

What does the source list for `CC(=O)O[C@H]1C(=O)[C@@]2(C)[C@H]([C@H](OC(=O)c3ccccc3)[C@]3(O)C[C@H](OC(=O)[C@H](O)[C@@H](NC(=O)c4ccccc4)c4ccccc4)C(C)=C1C3(C)C)[C@]1(OC(C)=O)CO[C@@H]1C[C@@H]2O` [PACLITAXEL]?
Activity (MDA-MB-231 [6]): Active; Activity [7]: Non-Toxic; Activity [8]: Non-Toxic; Activity [9]: Active

Which IC50 (MDA-MB-231 [10]) does the source give for `Cc1nc(Nc2ncc(C(=O)Nc3c(C)cccc3Cl)s2)cc(N2CCN(CCO)CC2)n1.O` [DASATINIB] here?
Its IC50 is 112 nM.

And the IC50 (MDA-MB-435 [11])?
Its IC50 is 5150 nM.

And the IC50 (HepG2)?
Its IC50 is 7500 nM.

And the Activity (MDA-MB-231 [12])?
The Activity was “Active”.

What about the Activity [13] of the same compound?
Its Activity is “Non-Toxic”.

What about the inhibition (MDA-MB-231 [14]) of the same compound?
The inhibition was “Active”.

And the Activity (MDA-MB-231 [15])?
Its Activity is 0.34%.

And the Activity (MDA-MB-231 [16])?
Its Activity is 2.45%.

And the Activity (MDA-MB-231 [17])?
The Activity was 92.97%.

What about the Activity (MDA-MB-231 [18]) of the same compound?
The Activity was 4.24%.

What about the Activity (MDA-MB-231 [19]) of the same compound?
The Activity was “Active”.

What about the Activity (MDA-MB-231 [20]) of the same compound?
Its Activity is “Active”.

And the inhibition (MDA-MB-231 [21])?
The inhibition was “Active”.

And the inhibition (MDA-MB-435 [22])?
Its inhibition is “Active”.

And the inhibition (MDA-MB-231 [23])?
Its inhibition is “Active”.

What about the inhibition (MDA-MB-231 [24]) of the same compound?
Its inhibition is “Active”.

What about the inhibition (MDA-MB-231 [25]) of the same compound?
The inhibition was “Active”.

For `Cc1ccc(NC(=O)c2cccc(C(F)(F)F)c2)cc1C#Cc1nn(C[C@H](C)CO)c2ncnc(N)c12`, which IC50 (MDA-MB-231 [10]) is on record?
Its IC50 is 10 nM.

And the IC50 (MDA-MB-435 [11])?
Its IC50 is 10 nM.

What about the IC50 (HepG2) of the same compound?
The IC50 was greater than 10000 nM.

What about the inhibition in vivo at 40 mg/kg/day (MDA-MB-231 [26]) of the same compound?
The inhibition in vivo at 40 mg/kg/day was 77.3%.

And the Activity [27]?
Its Activity is -8.2%.

What about the mortality at 360 h [28] of the same compound?
Its mortality at 360 h is 0%.

And the IC50 [29]?
Its IC50 is greater than 30000 nM.

What does the source list for `Cc1ccc(NC(=O)c2cccc(C(F)(F)F)c2)cc1C#Cc1nn(C[C@@H](C)CO)c2ncnc(N)c12`?
IC50 (MDA-MB-231 [10]): 17 nM; IC50 (MDA-MB-435 [11]): 10 nM; IC50 (HepG2): 9500 nM; inhibition in vivo at 40 mg/kg/day (MDA-MB-231 [26]): 78.1%; Activity [27]: -3.2%; mortality at 360 h [28]: 0%; IC50 [29]: > 30000 nM

Which IC50 (MDA-MB-231 [10]) does the source give for `Cc1ccc(NC(=O)c2ccc(Cl)c(C(F)(F)F)c2)cc1C#Cc1nn(C[C@H](C)CO)c2ncnc(N)c12` here?
The IC50 was 17 nM.

And the IC50 (MDA-MB-435 [11])?
The IC50 was 323 nM.

And the IC50 (HepG2)?
The IC50 was greater than 10000 nM.

What about the IC50 [29] of the same compound?
The IC50 was greater than 30000 nM.
